Measurements as given in PubChem BioAssay AID685 (PCMD, 2007).
Screen size: about 30,000 compounds; about 80 (0.3%) were called active.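 How the source made its calls: active means mutant and wild-type yeast strains alike exhibit over 30% growth inhibition; inconclusive means a strain exceeds 50% while the second remains under 30%; inactive means the rest.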 This excerpt belongs to a sample that is enriched for actives.

Test: S. cerevisiae growth inhibition, turbidity – wild-type and eIF2Bepsilon R284H mutant, A595, cytotoxicity control for eIF2B function restoration project, primary screen (AID 685);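 further: 0% = untreated cell controls and 100% = YPD media blanks without cells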
Settings: 16 h, stronger effect = higher value, screened at 25 µM (by protocol)
Outline: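 Test system: Wild-type and eIF2Bepsilon-R284H mutant S. cerevisiae, screened separately | Dosing: Single 25 µM compound dose in 0.2% DMSO | Schedule: 16 h compound exposure during growth at 30 °C | Detection: A595 turbidity | Evaluation: Growth inhibition (%) versus cell controls and blanks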

[1] = S. cerevisiae eIF2Bepsilon-R284H mutant growth

O=C(c1ccc(CN2CCOCC2)cc1)N1CCN(c2ccccc2F)CC1
growth inhibition [1]: 8.33% | growth inhibition (S. cerevisiae wild-type growth): 11.9% (inactive)

COC(=O)C1C(=O)NCC1c1ccc(OC)cc1 (stereo not given)
growth inhibition [1]: 10.3% | growth inhibition (S. cerevisiae wild-type growth): 14.6% (inactive)

Cn1c(Cn2nnc3ccccc32)nnc1SCC(=O)c1ccccc1F
growth inhibition [1]: 16.2% | growth inhibition (S. cerevisiae wild-type growth): 4.07% (inactive)

O=C(CSc1n[nH]c(-c2cccnc2)n1)Nc1ccnc2ccccc12
growth inhibition [1]: 7.69% | growth inhibition (S. cerevisiae wild-type growth): 1% (inactive)

CC(Oc1ccc(Cl)cc1)c1ccnn1S(C)(=O)=O (stereo not given)
growth inhibition [1]: 10.8% | growth inhibition (S. cerevisiae wild-type growth): 28.1% (inactive)

CCC(c1nnnn1C1CCCC1)N1CCN(C(=O)c2ccco2)CC1 (stereo not given)
growth inhibition [1]: -13.6% | growth inhibition (S. cerevisiae wild-type growth): -4.24% (inactive)

Cc1ccc(-n2ccc(=O)c(C(=O)O)n2)cc1
growth inhibition [1]: 18.9% | growth inhibition (S. cerevisiae wild-type growth): 4.62% (inactive)

NC(=O)c1ncc(C(F)(F)F)cc1Oc1ccc(F)cc1
growth inhibition [1]: -3.33% | growth inhibition (S. cerevisiae wild-type growth): 19.2% (inactive)

COc1ccc(CN(Cc2ccco2)S(=O)(=O)c2ccc(S(=O)(=O)N3CCCC3)cc2)cc1
growth inhibition [1]: -2.56% | growth inhibition (S. cerevisiae wild-type growth): 16.6% (inactive)

COc1ccc(N2CCN(Cc3ccc(Br)s3)CC2)cc1
growth inhibition [1]: 10% | growth inhibition (S. cerevisiae wild-type growth): 16.1% (inactive)

CCOCCCNC(=O)c1c[nH]c2cc(C)ccc2c1=O
growth inhibition [1]: -17.9% | growth inhibition (S. cerevisiae wild-type growth): 16.6% (inactive)

CCCc1nc(NCc2ccc3c(c2)OCO3)c2nnn(Cc3ccccc3Cl)c2n1
growth inhibition [1]: -4.84% | growth inhibition (S. cerevisiae wild-type growth): -14.3% (inactive)

CCCCNC(=O)OC(C)CNC(=O)OC (stereo not given)
growth inhibition [1]: 15% | growth inhibition (S. cerevisiae wild-type growth): 15.4% (inactive)

O=C(N/N=C/c1ccc(O)cc1)/C(=C/c1ccc([N+](=O)[O-])cc1)NC(=O)c1ccccc1
growth inhibition [1]: 15% | growth inhibition (S. cerevisiae wild-type growth): 5% (inactive)

CCN(CC)CCn1c(=S)[nH]c2ncccc2c1=O
growth inhibition [1]: 5.13% | growth inhibition (S. cerevisiae wild-type growth): 11.5% (inactive)

O=C(CN1CCSCC1)N/N=C/c1ccc(F)cc1
growth inhibition [1]: 17.5% | growth inhibition (S. cerevisiae wild-type growth): 10% (inactive)

Nc1c(C(=O)NCc2ccccc2)sc2nc3c(cc12)C(=O)CCC3
growth inhibition [1]: 0% | growth inhibition (S. cerevisiae wild-type growth): -16.4% (inactive)

CCOc1ccc(NC(=O)CCS(=O)(=O)c2ccc3c(c2)CCCN3C(=O)CC)cc1
growth inhibition [1]: 13.5% | growth inhibition (S. cerevisiae wild-type growth): 10.8% (inactive)

CCn1nccc1C(=O)Nc1ccc(Cl)c(Cl)c1
growth inhibition [1]: -8.33% | growth inhibition (S. cerevisiae wild-type growth): 12.8% (inactive)

CC(C)CC(=O)Nc1cc(C(F)(F)F)ccc1N1CCOCC1
growth inhibition [1]: 10.5% | growth inhibition (S. cerevisiae wild-type growth): 18.6% (inactive)

CCn1nc(C)c(NC(=O)/C=C/c2ccc(OC)c(COc3ccc(Br)cc3)c2)c1C
growth inhibition [1]: 50% | growth inhibition (S. cerevisiae wild-type growth): 54.5% (active)

O=C(CN1CCOCC1)Nc1ccccc1
growth inhibition [1]: 12.8% | growth inhibition (S. cerevisiae wild-type growth): 11.2% (inactive)

COc1cc(C)c(C(C)C)cc1S(=O)(=O)n1ccnc1
growth inhibition [1]: -20% | growth inhibition (S. cerevisiae wild-type growth): -17% (inactive)

CCOc1ccc(S(=O)(=O)NCCSc2ccccc2)cc1
growth inhibition [1]: 12.5% | growth inhibition (S. cerevisiae wild-type growth): 10% (inactive)

CCCOc1ccc(C2NC(=O)NC(c3ccccc3)=C2C(C)=O)cc1OCC (stereo not given)
growth inhibition [1]: 7.89% | growth inhibition (S. cerevisiae wild-type growth): 4.64% (inactive)

CS(=O)(=O)N1CCN(c2cccc(Cl)n2)CC1
growth inhibition [1]: 18.9% | growth inhibition (S. cerevisiae wild-type growth): -6.15% (inactive)

CC(c1ccco1)N(C(=O)COc1ccccc1[N+](=O)[O-])c1ccccn1 (stereo not given)
growth inhibition [1]: -23.8% | growth inhibition (S. cerevisiae wild-type growth): -11% (inactive)

Cc1[nH][nH]c(=O)c1C(c1ccc(-c2ccc(Cl)cc2)o1)c1c(C)[nH][nH]c1=O
growth inhibition [1]: 63% | growth inhibition (S. cerevisiae wild-type growth): 75.8% (active)

Cc1cc(NC(=O)CN2CCCC(C)C2)n(-c2nc3ccccc3s2)n1 (stereo not given)
growth inhibition [1]: -42.9% | growth inhibition (S. cerevisiae wild-type growth): -15.7% (inactive)

O=c1c2ccccc2nc2n1C1(CCCCC1)Cc1ccccc1-2
growth inhibition [1]: 2.94% | growth inhibition (S. cerevisiae wild-type growth): 5.38% (inactive)

O=C(Nc1ccccc1-c1nnn(CC(=O)N2CCCc3ccccc32)n1)c1cccc(Cl)c1
growth inhibition [1]: 4.35% | growth inhibition (S. cerevisiae wild-type growth): -12.9% (inactive)

Cc1cccc(S(=O)(=O)CC(=O)Nc2nc(-c3ccccc3)cs2)c1
growth inhibition [1]: 10% | growth inhibition (S. cerevisiae wild-type growth): 3.33% (inactive)

CCc1c(O)nc(SCC(=O)Nc2ccccc2)n(C(C)CC)c1=O (stereo not given)
growth inhibition [1]: 12.8% | growth inhibition (S. cerevisiae wild-type growth): 10% (inactive)

CCOCCCNC(=O)C(NC(=O)CNC(=O)c1ccccc1)c1ccc(C)cc1 (stereo not given)
growth inhibition [1]: 0% | growth inhibition (S. cerevisiae wild-type growth): 1.25% (inactive)

COc1ccc(-c2cc(C)nc3nc(N)nn23)cc1
growth inhibition [1]: 13.3% | growth inhibition (S. cerevisiae wild-type growth): 1.72% (inactive)

CC(OC(=O)CN1C(=O)C2CCCCC2C1=O)C(=O)Nc1ncc(Cl)cc1Cl (stereo not given)
growth inhibition [1]: 15.2% | growth inhibition (S. cerevisiae wild-type growth): 19.3% (inactive)

COC(=O)c1c(C)c(C)nc(N)c1C#N
growth inhibition [1]: -9.52% | growth inhibition (S. cerevisiae wild-type growth): -10.8% (inactive)

CCN(CC)S(=O)(=O)c1ccc2c3c(cccc13)C(=O)S2
growth inhibition [1]: -4.76% | growth inhibition (S. cerevisiae wild-type growth): 16.2% (inactive)

CCOCCOCCC(C(=O)O)P(=O)(c1ccccc1)c1ccccc1 (stereo not given)
growth inhibition [1]: 16.7% | growth inhibition (S. cerevisiae wild-type growth): 13.8% (inactive)

CCOc1cc(NC(=O)c2cnccn2)c(OCC)cc1NC(=O)c1ccc(C)cc1
growth inhibition [1]: -33.3% | growth inhibition (S. cerevisiae wild-type growth): -5.09% (inactive)

COc1ccccc1NC(=O)C1CCCN(c2cc(C)nc3ncnn23)C1 (stereo not given)
growth inhibition [1]: -7.89% | growth inhibition (S. cerevisiae wild-type growth): 2.42% (inactive)

O=C(NC(=O)c1ccccc1)NC(=O)c1ccccc1
growth inhibition [1]: 5.26% | growth inhibition (S. cerevisiae wild-type growth): 12.5% (inactive)

O=c1[nH]nc(CSCc2ccccc2Cl)[nH]1
growth inhibition [1]: -3.13% | growth inhibition (S. cerevisiae wild-type growth): -3.79% (inactive)

CS(=O)(=O)Nc1ccc(C(=O)N2CCCC2)cc1
growth inhibition [1]: 11.6% | growth inhibition (S. cerevisiae wild-type growth): 38.3% (inactive)

O=C1CC(Sc2ncn[nH]2)C(=O)N1c1ccccc1 (stereo not given)
growth inhibition [1]: 56.8% | growth inhibition (S. cerevisiae wild-type growth): 43.7% (active)

CCNC(=O)c1sccc1-n1cccc1
growth inhibition [1]: 12.9% | growth inhibition (S. cerevisiae wild-type growth): 8.21% (inactive)

Cc1nnc(SCC(=O)NC(=O)NC2CCCC2)n1N
growth inhibition [1]: 17.4% | growth inhibition (S. cerevisiae wild-type growth): 24.3% (inactive)

CCCc1nc2sc3c(c2c(=O)n1NC(=O)CCCl)CCCC3
growth inhibition [1]: 9.3% | growth inhibition (S. cerevisiae wild-type growth): -7.93% (inactive)

COC(=O)COc1ccc(S(=O)(=O)N2CCOCC2)cc1
growth inhibition [1]: 0% | growth inhibition (S. cerevisiae wild-type growth): -24.2% (inactive)

C=C(C)CSc1nnc(-c2ccc(C)cc2)n1N
growth inhibition [1]: 10.3% | growth inhibition (S. cerevisiae wild-type growth): -3.2% (inactive)

CCC1CCCCN1CCCNC(=O)C1CCC(Cn2c(=O)[nH]c3ccccc3c2=O)CC1 (stereo not given)
growth inhibition [1]: 15.6% | growth inhibition (S. cerevisiae wild-type growth): 10% (inactive)

CCc1cc(Br)ccc1NC(=O)C1CCCO1 (stereo not given)
growth inhibition [1]: 18.5% | growth inhibition (S. cerevisiae wild-type growth): -7.78% (inactive)

Cc1ccc(C(=O)N2CCCC2)c(F)c1F
growth inhibition [1]: 20% | growth inhibition (S. cerevisiae wild-type growth): 0.21% (inactive)

COc1cccc2cc(C(=O)N3CCN(C(=O)c4ccccc4)CC3)c(=O)oc12
growth inhibition [1]: 9.38% | growth inhibition (S. cerevisiae wild-type growth): 8.28% (inactive)

CC(=O)OC(C(=O)NC1CCCCC1)c1ccccc1 (stereo not given)
growth inhibition [1]: 0% | growth inhibition (S. cerevisiae wild-type growth): 11% (inactive)
